Among all 320,000 compounds or so, about 200 (0.062%) were called active. The sample holds actives, similar compounds and a random draw of the others, so the mix is not that of the screen. A number with no mark means an inactive call.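 Rule for the calls: active = activation above that plate's cutoff, the mean activation of tested compounds plus 3 SD (cut at about 6.6% in these data, passing the limit was not always enough); inactive = the rest.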

The record followed here is PubChem BioAssay AID2445 (The Scripps Research Institute Molecular Screening Center, 2010).

Chain of Oxytocin receptor (Homo sapiens) (P30559 whole entry, looked up): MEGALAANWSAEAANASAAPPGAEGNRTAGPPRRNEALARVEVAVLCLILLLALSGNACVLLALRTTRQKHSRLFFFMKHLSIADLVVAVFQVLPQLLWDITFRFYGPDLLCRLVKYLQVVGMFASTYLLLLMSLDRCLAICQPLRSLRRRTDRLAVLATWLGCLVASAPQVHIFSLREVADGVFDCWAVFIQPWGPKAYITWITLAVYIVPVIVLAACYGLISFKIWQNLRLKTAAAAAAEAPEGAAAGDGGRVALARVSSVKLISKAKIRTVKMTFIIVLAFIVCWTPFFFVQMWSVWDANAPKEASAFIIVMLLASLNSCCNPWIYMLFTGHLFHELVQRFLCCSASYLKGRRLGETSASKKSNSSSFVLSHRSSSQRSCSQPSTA

The experiment addresses Oxytocin receptor (Homo sapiens) (UniProt P30559). In words: human OXTR potentiators, primary screen, fluorescence, CHO-OTR cells, Fluo-8 calcium (AID 2445).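 Note: 100% uses oxytocin at 75 nM as the full agonist control.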 Conditions: Fluo-8 calcium fluorescence, potentiator mode, at 3 µM, stronger effect = higher value, 0% = oxytocin EC15, 100% = EC100. The method, boiled down:
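System: human OTR in CHO cells / Also added: sub-maximal oxytocin, roughly EC15 / Control set: EC15 oxytocin low, 75 nM oxytocin high / Schedule: 6 min compound pre-incubation at room temperature, 100 s kinetic read / Compound: single-point 3.0 µM / Replication: singlicate / Technique: Fluo-8 calcium dye fluorescence / Read-out basis: % activation of max/min ratio relative to oxytocin controls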
With `Cc1ccc(N2C(=O)SC(N(CC(=O)O)c3ccc(C)cc3)C2=O)cc1` (centres undefined), the activation is -15.1%.

Turning to `Cc1cc(C)cc(NC(=O)CSc2ccccc2)c1`, the activation was 12.9% (active).

Turning to `O=C(COC(=O)c1cc(=O)[nH]c2ccccc12)Nc1nc(-c2cccc(Br)c2)cs1`, the activation is 2.69%.

For the compound `CCS(=O)(=O)c1ccc2c(c1)N(S(=O)(=O)c1ccccc1)CC(C(=O)O)O2` (centres undefined), the activation is -11.9%.

`O=C(Nc1ccc(F)cc1F)N1CCCN(CCOc2ccccc2)CC1`: the activation is -5.95%.

For the compound `O=C(Nc1ccc(F)cc1)C1CCN(C(=O)c2ccc([N+](=O)[O-])cc2)CC1`, the activation is -7.48%.

Regarding `O=P(O)(CP(=O)(c1ccccc1)c1ccccc1)c1ccccc1`, the activation was -9.44%.

Regarding `Cc1c(CN2CCC(CO)(CCOc3ccccc3)CC2)[nH]c2ccc(Cl)cc12`, the activation was -15%.

`c1ccc(-c2cn3c(n2)CCc2ccc4cccnc4c2-3)cc1`: the activation was 0.09%.

With `Cc1cc(NC(=O)Nc2c[nH]c(=O)[nH]c2=O)ccc1Br`, the activation is -3.04%.

As to `O=C(CNC(=O)c1ccc2ccccc2c1)Nc1ncccc1O`, the activation was 1.14%.

In the case of `COc1ccc(SCc2noc(C(=O)NCC3CCCO3)c2C(=O)O)cc1` (centres undefined), the activation was 3.88%.

Take `C/C(=N\NC(=O)c1ccc(C)cc1)C1C(=O)c2ccccc2C1=O`: the activation was -16.2%.

Consider `O=C(Nc1ccccc1C(=O)N1CCOCC1)c1ccc(Cl)cc1`, for which the activation is -4.35%.

For `Cc1ccc(CNS(=O)(=O)c2ccc3c(c2)N(C)CCO3)cc1`, the activation was -5.63%.

As for `O=C(OCCN1C(=O)c2ccccc2C1=O)[C@@H]1CC(O)CN1S(=O)(=O)c1ccccc1[N+](=O)[O-]` (some centres undefined), the activation is -5.05%.

Turning to `CCOC(=O)C1=C(C)OC(N)=C(C#N)C1c1cncc(-c2ccc(F)cc2)c1` (centres undefined), the activation was -4.76%.

As to `O=C(O)c1ccc2c(=O)n3c(nc2c1)/C(=C/c1ccc(OC(F)F)cc1OC(F)F)CC3`, the activation was 1.58%.

Regarding `CCCCn1c(N)c(N(CC(C)C)C(=O)CSc2ccc([N+](=O)[O-])cc2)c(=O)[nH]c1=O`, the activation was 1.02%.

Consider `Cc1cccc(N=C2SC(C)CN2C(=O)CN2C(=O)NC3(CCCC3)C2=O)c1` (centres undefined), for which the activation was -10%.

As to `CN(C(=O)c1cccc(NC(=O)Cc2ccc([N+](=O)[O-])cc2)c1)C1CCC1`, the activation was -0.31%.

For the compound `COc1ccc([C@H]2[C@H](C(C)=O)N3N=Cc4ccccc4C3C23C(=O)OC(C)(C)OC3=O)cc1` (some centres undefined), the activation was -5.56%.

For `O=C(NC1CCCCCCC1)c1cccs1`, the activation is -9.53%.

`NS(=O)(=O)c1cc(C(=O)OCC(=O)NNC(=O)c2ccccc2)ccc1Cl`: the activation was -5.64%.

Turning to `O=C(Nc1ccc2c(c1)OCO2)C1CC(c2c(F)cccc2Cl)=NO1` (centres undefined), the activation was -1.98%.

For the compound `O=S1(=O)CCOC[C@H](CC2CCCCC2)N1Cc1ccc(F)cc1`, the activation is 0.09%.

As to `CCc1ccnc(NS(=O)(=O)c2ccc3c(c2)OCCO3)c1`, the activation was -3.79%.

`Cc1ccc(CS(=O)(=O)CCC(=O)NC2CC2)cc1`: the activation was 0.82%.

Consider `Cc1nc(NCc2ccccc2)c(C(N)=O)c2c1COC(C)(C)C2`, for which the activation was -7.89%.

Consider `CCOc1cc(C2/C(=C(/O)c3ccc(S(=O)(=O)N4CCCCC4)cc3)C(=O)C(=O)N2CCOC)ccc1O` (centres undefined), for which the activation was -8.45%.

With `CSc1nnnn1-c1c(C)cc(C)cc1C`, the activation is -1.91%.

On to `COc1ccc(CCNC(=O)CCc2cn(C)c3ccccc23)c(OC)c1`, for which the activation is -6.44%.

As for `Cc1ccc(CNC(=O)C2CCCN2S(=O)(=O)c2ccc3c(c2)C(C)(C)C(=O)N3C)cc1` (centres undefined), the activation was -1.94%.

Take `CCCCCCCCCCCCN1[C@@H](CC(C)=O)c2cc(F)cc(F)c2S1(=O)=O`: the activation is 9.85%.

As to `COC(=O)C1=C[C@@H](C(=O)OC)[C@@H]2C3=C(C(=O)[C@]2(C)NC(=O)c2ccccc2)[C@H](C)n2c(=O)n(C)c(=O)n2[C@@H]3C1`, the activation is -11.9%.

`CCCCNc1c(-c2ccc(OC)c(Sc3ccc(OC)cc3)c2)nc2ccc(Cl)cn12`: the activation is 13.1% (active).

Regarding `O=C(CCc1nnc2ccc(NCc3ccccc3Cl)nn12)NCC1CCN(C2CCCC2)C1` (centres undefined), the activation is -8.06%.

Take `Brc1ccc(-c2n(-c3ccccn3)c3ccccc3[n+]2-c2ccccn2)cc1`: the activation was -4.84%.

In the case of `OCCN1CCOCCOCCN(CCO)CCN(CCO)CC1`, the activation is -14%.

For the compound `Cc1ccc(Cl)cc1NC(=O)CN1CCN(S(=O)(=O)N2CCOCC2)CC1`, the activation is -9.03%.

For `CCN(CC(=O)NCc1cccs1)C(=O)c1cccc(S(=O)(=O)Nc2ccccc2OC)c1`, the activation was -5.42%.

For `CC1CN(CC(=O)NC(C)c2ccccc2)CC(C)O1` (centres undefined), the activation is -2.73%.

Regarding `CC(OC(=O)c1c(F)cccc1F)C(=O)NCCC1=CCCCC1` (centres undefined), the activation was -1.25%.

As to `CC(C)Cn1c(CN(Cc2ccccc2)Cc2ccccc2)nc2c1c(=O)n(C)c(=O)n2C`, the activation is -4.31%.

For `CCCCCCSc1ccc([C@@H]2[C@@H]3C(=O)N(CC)C(=O)[C@@H]3[C@]3(C(=O)OC)CCCCN23)cc1OC`, the activation is -12.2%.

For the compound `COc1ccc(Br)c2c1C(=O)CC2`, the activation was -5.51%.

On to `Cc1cc(NC(=O)CSc2nc(=O)cc(N)n2-c2ccc(F)cc2)no1`, for which the activation is 0.45%.

With `COCCCNC(=O)CSc1nc2ccc(N3CCOCC3)cc2c(=O)n1CCc1ccccc1`, the activation was -1.26%.

As for `Cc1ccc(OCc2nnc(SC3CCc4ccccc4C3=O)n2C)cc1` (centres undefined), the activation is -7.17%.

As for `Cc1cc(C)c2c(c1)c(C)cc1nnc(SCC(=O)NCc3ccco3)n12`, the activation was -0.06%.

`O=C(NCCCN1CCCCC1)C1CCCN(c2ncnc3c2nc2n3CCCCC2)C1` (centres undefined): the activation was -5.62%.

Regarding `Cc1cc(C)cc(N(CC(=O)NC2CCCC2)C(=O)CCC(=O)Nc2cc(C)on2)c1`, the activation was -12.7%.

Consider `O=C1CCCc2nn(-c3ccccc3)nc21`, for which the activation is -20.3%.

Turning to `O=C1/C(=C/c2ccc3c(c2)OCO3)Oc2cc(OCC(=O)N3CC(O)C[C@H]3C(=O)O)ccc21` (some centres undefined), the activation is -2.05%.

On to `COc1ccc(CNc2cc(C)cc(C)c2)cc1OC`, for which the activation is -5.89%.

With `Cc1cccc(OCC(O)CN2CCN(S(=O)(=O)c3ccc(C)cc3C)CC2)c1` (centres undefined), the activation is -12%.

With `CCC(C)N(C(=O)COC(=O)C1C(C(=O)OC)=C(C)NC(C)=C1C(=O)OC)C1CCS(=O)(=O)C1` (centres undefined), the activation is -7.92%.

As to `CCOC(=O)c1ccccc1NC(=O)c1c(N)n(C)c(=O)[nH]c1=O`, the activation was -5.38%.

Take `COc1cc(S(=O)(=O)N2CCN(C(=O)C3CC3)CC2)ccc1NC(C)=O`: the activation was 5.54%.
